According to publication PMC11964602 (Bioactive Materials, 2025):
Where two headings read alike, the source gives them in different places. Where no end group is shown, it is not given here.

Tests used:
[1] = tested on: CPB, porcine carboxypeptidase; conditions: cited from earlier work
[2] = molecular target: SARS-CoV-2 main protease (M^pro) (SARS-CoV-2 (Wuhan-Hu-1 isolate)) (UniProt P0DTD1)
[3] = Cytotoxicity assay; assay type: cell-based, mouse
Procedure, shortened: (§1)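 Cells seeded at 10,000 per well and grown 24 h. They were then given medium containing 6.25–50 μg/mL peptide, with medium alone as control, for 24 h at 37 °C, 5% CO2. CCK-8 reagent was added and incubated 1 h at 37 °C, and absorbance read at 450 nm. Cytotoxicity was calculated from the OD values.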

[4] = tested on: NIH/3T3; experiment: Cytotoxicity assay; assay type: cell-based, mouse; conditions: NIH/3T3; 6.25–50 μg/mL; 24 h
Procedure, shortened: as §1

[5] = Cytotoxicity assay; assay type: cell-based, human
Procedure, shortened: as §1

[6] = tested on: HUVECs; experiment: Cytotoxicity assay; assay type: cell-based, human; conditions: HUVECs; 6.25–50 μg/mL; 24 h
Procedure, shortened: as §1

[7] = tested on: rat RBCs; experiment: Hemolysis assay; assay type: cell-based; conditions: 62.5–1000 μg/mL, 37 °C, 30 min
Procedure, shortened: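 Rat RBCs in glycine-buffered stabilizing saline were exposed to test peptide at 62.5, 125, 250, 500 or 1000 μg/mL for 30 min at 37 °C in a water bath, then centrifuged. Supernatant absorbance was read at 540 nm. RBCs in stabilizing buffer defined 0% hemolysis and 0.1% SDS (final) defined 100%.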

[8] = tested on: HUVECs; experiment: Wound healing assay; assay type: cell-based, human; conditions: 25 μg/mL, 8 h, vs control
Procedure, shortened: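 A confluent HUVEC monolayer was scratched with a sterile 200 μL pipette tip and debris washed off with PBS. Medium containing peptide at 25 μg/mL was added, and cells migrated 8 h at 37 °C. Bright-field images were taken at 0 and 8 h and wound areas measured by image analysis. Percent closure was computed from initial area minus 8-h area. Three experiments were run, each in triplicate wells.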

[9] = tested on: HUVECs; experiment: Tube formation assay with H2O2-generated ROS; assay type: cell-based, human; conditions: 25 μg/mL, 24 h
Procedure, shortened: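 Confluent HUVECs were harvested and seeded at 1 × 10^4 cells per chamber on basement membrane matrix (Geltrex)-coated chamber slides. ROS groups received H2O2 (200 μM solution). Parent and metabolite peptides were each at 25 μg/mL in medium. After 24 h incubation, tubular networks were imaged by bright-field microscopy and tube parameters quantified by image analysis.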

[10] = molecular target: T1, SARS-CoV-2 main protease (M^pro) (SARS-CoV-2 (Wuhan-Hu-1 isolate), UniProt P0DTD1); experiment: ITC
[11] = molecular target: T1, SARS-CoV-2 main protease (M^pro); experiment: cell-based or functional assay

In the case of “Ac-Tβ4_31-43: peptide metabolite of Ac-Tβ4, amino acids 31-43 (KETIEQEKQAGES; Thymosin beta-4; UniProt P62328 32-44, looked up, fragment)”, the “detected as metabolite of Ac-Tβ4: CPB” value [1] is listed as “D ^a”.

With FDKS peptide the IC50 of inhibition of SARS-CoV-2 M^pro, FRET-based enzymatic assay [2] was 63.2 µM.

In the case of `CC[C@H](C)[C@H](NC(=O)[C@H](CCC(=O)O)NC(=O)[C@H](C)NC(=O)[C@H](CCSC)NC(=O)[C@H](CC(=O)O)NC(=O)[C@@H]1CCCN1C(=O)[C@H](CCCCN)NC(=O)[C@H](CC(=O)O)NC(=O)[C@H](CO)NC(C)=O)C(=O)N[C@@H](CCC(=O)O)C(=O)N[C@@H](CCCCN)C(=O)N[C@@H](Cc1ccccc1)C(=O)N[C@@H](CC(=O)O)C(=O)N[C@@H](CCCCN)C(=O)N[C@@H](CO)C(=O)N[C@@H](CCCCN)C(=O)N[C@@H](CC(C)C)C(=O)N[C@@H](CCCCN)C(=O)N[C@@H](CCCCN)C(=O)N[C@H](C(=O)N[C@@H](CCC(=O)O)C(=O)N[C@H](C(=O)N[C@@H](CCC(N)=O)C(=O)N[C@@H](CCC(=O)O)C(=O)N[C@@H](CCCCN)C(=O)N[C@@H](CC(N)=O)C(=O)N1CCC[C@H]1C(=O)N[C@@H](CC(C)C)C(=O)N1CCC[C@H]1C(=O)N[C@@H](CO)C(=O)N[C@@H](CCCCN)C(=O)N[C@@H](CCC(=O)O)C(=O)N[C@H](C(=O)N[C@H](C(=O)N[C@@H](CCC(=O)O)C(=O)N[C@@H](CCC(N)=O)C(=O)N[C@@H](CCC(=O)O)C(=O)N[C@@H](CCCCN)C(=O)N[C@@H](CCC(N)=O)C(=O)N[C@@H](C)C(=O)NCC(=O)N[C@@H](CCC(=O)O)C(=O)N[C@@H](CO)C(=O)O)[C@@H](C)CC)[C@@H](C)O)[C@@H](C)O)[C@@H](C)O` [Ac-Tβ4, Acetyl-thymosin β4], the viability [3] is reported as over 90%, the cytotoxicity [4] is reported as “No cytotoxicity” and the viability [5] is reported as over 90%. The cytotoxicity [6] was “No cytotoxicity”, the “hemolytic activity, OD values compared to 0.1 % SDS” value [7] was under 1.5% and the wound closure [8] was “significantly enhanced wound closure”. The “tube formation under H2O2 (ROS scavenging)” value [9] was “failed to mitigate ROS-induced damage”.

In the case of Ac-SDKPDMAEIEKFDKSKL [Ac-Tβ_(1-17), acetyl-thymosin β4 (amino acid 1-17)], the Kd [10] is reported as 22 µM, the dH [10] is reported as -11.4 kcal/mol and the “stoichiometry N” value [10] is reported as 0.87. The “IC50 of inhibition of SARS-CoV-2 M^pro, FRET-based enzymatic assay” value [11] was 22.4 µM.

For Ac-SDKPDMAEIEKFDK [Ac-Tβ_(1-14), acetyl-thymosin β4 (amino acids 1-14)], the Kd [10] was 19.4 µM, the dH [10] was 40.3 kcal/mol and the “stoichiometry N” value [10] was 1.05. For the same molecule, the “IC50 of inhibition of SARS-CoV-2 M^pro, FRET-based enzymatic assay” value [11] was 26.1 µM.
